Source: ChEMBL document CHEMBL3272285, “A potential amphetamine antagonist, adamantanamine derivative of fluphenazine” (J Med Chem, 1976)

Tests used:
Rattus norvegicus [1] = experiment: Inhibition of d-amphetamine-induced increase shock avoidance response in Sprague-Dawley rat at 70 mg/kg, sc on day 7, drug administered prior to 2 mg/kg d-amphetamine challenge on 1,2,4 and 7th day relative to control; type: functional; design: scale not given: the % may be the effect or the level left
Outline: (§1)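 Rats were pretreated sc with 0.1 mmol of the dihydrochloride 1, 2, 4 or 7 days before 2 mg/kg d-amphetamine sulfate, in groups of five. Each was placed in a shuttle box 30 min after amphetamine and ran one session. Light and tone came on a variable interval 60-s schedule, with shock 5 s later; a trial ended without response 30 s after shock onset. Avoidances over 50 trials were scored as % of an amphetamine-only control group.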

Rattus norvegicus [2] = experiment: Toxicity in Sprague-Dawley rat assessed as spontaneous locomotor activity at 70 mg/kg, sc on day 4 relative to control; type: organism-based; design: dose 70 mg/kg, route subcutaneous; settings: in vivo
Rattus norvegicus [3] = experiment: Inhibition of d-amphetamine-induced increase shock avoidance response in Sprague-Dawley rat at 70 mg/kg, sc on day 2, drug administered prior to 2 mg/kg d-amphetamine challenge on 1,2,4 and 7th day relative to control; type: functional; design: scale not given: the % may be the effect or the level left; outline: as §1
Rattus norvegicus [4] = experiment: Toxicity in Sprague-Dawley rat assessed as shock avoidance response at 70 mg/kg, sc on day 4 relative to d-amphetamine; type: organism-based; design: dose 70 mg/kg, route subcutaneous; settings: in vivo
Rattus norvegicus [5] = experiment: Inhibition of d-amphetamine-induced increase shock avoidance response in Sprague-Dawley rat at 70 mg/kg, sc on day 4, drug administered prior to 2 mg/kg d-amphetamine challenge on 1,2,4 and 7th day relative to control; type: functional; design: scale not given: the % may be the effect or the level left; outline: as §1
Rattus norvegicus [6] = experiment: Toxicity in Sprague-Dawley rat assessed as shock avoidance response at 70 mg/kg, sc on day 7 relative to d-amphetamine; type: organism-based; design: dose 70 mg/kg, route subcutaneous; settings: in vivo
Rattus norvegicus [7] = experiment: Inhibition of d-amphetamine-induced increase spontaneous locomotor activity in Sprague-Dawley rat at 70 mg/kg, sc on day 1, drug administered prior to 2 mg/kg d-amphetamine challenge on 1,2,4 and 7th day relative to control; type: functional; design: scale not given: the % may be the effect or the level left
Outline: (§2)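 After the initial drug injections, with a sesame oil vehicle group as control, rats got 2 mg/kg d-amphetamine in saline on days 1, 2, 4 and 7. Motor activity was recorded with an electronic motility meter for 30 min immediately after each amphetamine dose, at the same time of day. Counts are expressed as % of the vehicle control group.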

Rattus norvegicus [8] = experiment: Inhibition of d-amphetamine-induced increase shock avoidance response in Sprague-Dawley rat at 70 mg/kg, sc on day 1, drug administered prior to 2 mg/kg d-amphetamine challenge on 1,2,4 and 7th day relative to control; type: functional; design: scale not given: the % may be the effect or the level left; outline: as §1
Rattus norvegicus [9] = experiment: Inhibition of d-amphetamine-induced increase spontaneous locomotor activity in Sprague-Dawley rat at 70 mg/kg, sc on day 4, drug administered prior to 2 mg/kg d-amphetamine challenge on 1,2,4 and 7th day relative to control; type: functional; design: scale not given: the % may be the effect or the level left; outline: as §2
Rattus norvegicus [10] = experiment: Toxicity in Sprague-Dawley rat assessed as spontaneous locomotor activity at 70 mg/kg, sc on day 7 relative to control; type: organism-based; design: dose 70 mg/kg, route subcutaneous; settings: in vivo
Rattus norvegicus [11] = experiment: Inhibition of d-amphetamine-induced increase spontaneous locomotor activity in Sprague-Dawley rat at 70 mg/kg, sc on day 2, drug administered prior to 2 mg/kg d-amphetamine challenge on 1,2,4 and 7th day relative to control; type: functional; design: scale not given: the % may be the effect or the level left; outline: as §2
Rattus norvegicus [12] = experiment: Toxicity in Sprague-Dawley rat assessed as spontaneous locomotor activity at 70 mg/kg, sc on day 2 relative to control; type: organism-based; design: dose 70 mg/kg, route subcutaneous; settings: in vivo
Rattus norvegicus [13] = experiment: Toxicity in Sprague-Dawley rat assessed as shock avoidance response at 70 mg/kg, sc on day 2 relative to d-amphetamine; type: organism-based; design: dose 70 mg/kg, route subcutaneous; settings: in vivo
Rattus norvegicus [14] = experiment: Toxicity in Sprague-Dawley rat assessed as shock avoidance response at 70 mg/kg, sc on day 1 relative to d-amphetamine; type: organism-based; design: dose 70 mg/kg, route subcutaneous; settings: in vivo
Rattus norvegicus [15] = experiment: Inhibition of d-amphetamine-induced increase spontaneous locomotor activity in Sprague-Dawley rat at 70 mg/kg, sc on day 7, drug administered prior to 2 mg/kg d-amphetamine challenge on 1,2,4 and 7th day relative to control; type: functional; design: scale not given: the % may be the effect or the level left; outline: as §2
Rattus norvegicus [16] = experiment: Toxicity in Sprague-Dawley rat assessed as spontaneous locomotor activity at 70 mg/kg, sc on day 1 relative to control; type: organism-based; design: dose 70 mg/kg, route subcutaneous; settings: in vivo
Rattus norvegicus [17] = experiment: Toxicity in Sprague-Dawley rat assessed as sedation effect at 70 mg/kg, sc for 2 days; type: organism-based; design: dose 70 mg/kg, route subcutaneous; settings: in vivo, 48 h

**Q.** Which Activity (Rattus norvegicus [1]) does the source give for `Cl.O=C(NC12CC3CC(CC(C3)C1)C2)OCCN1CCN(CCCN2c3ccccc3Sc3ccc(C(F)(F)F)cc32)CC1` here?
**A.** Its Activity is 92.5%.

**Q.** What about the Activity (Rattus norvegicus [2]) of the same compound?
**A.** Its Activity is 29.6%.

**Q.** And the Activity (Rattus norvegicus [3])?
**A.** The Activity was 47%.

**Q.** What about the Activity (Rattus norvegicus [4]) of the same compound?
**A.** Its Activity is 90.9%.

**Q.** And the Activity (Rattus norvegicus [5])?
**A.** The Activity was 61.8%.

**Q.** And the Activity (Rattus norvegicus [6])?
**A.** The Activity was 72%.

**Q.** And the Activity (Rattus norvegicus [7])?
**A.** Its Activity is 55.7%.

**Q.** And the Activity (Rattus norvegicus [8])?
**A.** The Activity was 16.7%.

**Q.** And the Activity (Rattus norvegicus [9])?
**A.** Its Activity is 71.2%.

**Q.** What about the Activity (Rattus norvegicus [10]) of the same compound?
**A.** Its Activity is 26.6%.

**Q.** What about the Activity (Rattus norvegicus [11]) of the same compound?
**A.** Its Activity is 51.9%.

**Q.** And the Activity (Rattus norvegicus [12])?
**A.** Its Activity is 47.8%.

**Q.** And the Activity (Rattus norvegicus [13])?
**A.** The Activity was 82.2%.

**Q.** And the Activity (Rattus norvegicus [14])?
**A.** The Activity was 71.5%.

**Q.** What about the Activity (Rattus norvegicus [15]) of the same compound?
**A.** The Activity was 101.2%.

**Q.** And the Activity (Rattus norvegicus [16])?
**A.** The Activity was 52.8%.

**Q.** What about the Activity (Rattus norvegicus [17]) of the same compound?
**A.** Its Activity is “Toxic”.
